Source: ChEMBL document CHEMBL1123470, “N-substituent modulation of opiate agonist/antagonist activity in resolved 3-methyl-3-(m-hydroxyphenyl)piperidines” (J Med Chem, 1986)
Where a name gives a salt, the structure may show the parent alone. Calls of active or inactive are those of the source. The rule behind the calls is not given here.

Tests used:
[1] = target: T1, Delta-type opioid receptor (Rattus norvegicus, UniProt P33533); test: Affinity against the Opioid receptor delta 1
[2] = tested on: Mus musculus; test: Compound was tested for analgesic activity in mouse using mouse writhing test following subcutaneous administration; type: functional
[3] = tested on: Mus musculus; test: Analgesic antagonistic activity in mice using morphine(56.07 umol/kg) induced Straub-tail test after sc administration; type: functional
Outline: (§1)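 Mice got the test substance, N-allylnormorphine reference, or diluent sc, then immediately 56.07 µmol/kg morphine sulfate sc. The number of mice showing a Straub-tail reaction (tail raised above 45°) was recorded 15–25 min after treatment.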

[4] = tested on: Mus musculus; test: Compound was tested for analgesic activity in mouse using mouse writhing test after sc administration of compound; type: functional
[5] = tested on: Mus musculus; test: Compound was tested for narcotic antagonist potency using tail flick test in mouse after sc administration of compound; type: functional
[6] = tested on: Mus musculus; test: Compound was tested for analgesic potency using writhing test in mouse after sc administration of compound; type: functional
[7] = target: T2, Mu-type opioid receptor (Rattus norvegicus, UniProt P33535); test: Mu2 opioid receptor affinity against the receptor site model site 2 (mu2) by using the curve-fitting program LIGAND
[8] = target: Kappa-type opioid receptor (Rattus norvegicus, UniProt P34975); test: Opioid receptor affinity against Opioid receptor kappa 1 by using the curve-fitting program LIGAND
[9] = target: T1, Delta-type opioid receptor; test: Opioid receptor affinity against the Opioid receptor delta 1 by using the curve-fitting program LIGAND
[10] = target: T2, Mu-type opioid receptor; test: (§2) Opioid receptor mu 1 affinity against the receptor site model site 1 (mu1) by using the curve-fitting program LIGAND
Outline: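 Rat whole-brain homogenate, preincubated 37 °C 1 h, resuspended in Tris pH 7.7 (with 100 mM NaCl when appropriate) at 6.7 mg tissue/mL. […] Triplicate tubes, 25 °C 45 min, then filtration. Self- and cross-competition data were fitted together by multisite LIGAND analysis for site affinities. Values are averages of at least two experiments.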

[11] = target: Opioid receptor (Rattus norvegicus, UniProt P33533+P34975+P33535); test: Opioid receptor affinity against the receptor site model site 5 by using the curve-fitting program LIGAND; type: protein assay
[12] = target: T2, Mu-type opioid receptor; test: as §2; remark: listed apart in the source
[13] = tested on: Mus musculus; test: Compound was tested for narcotic antagonist potency using tail flick test in mouse after sc administration of compound; no significant antagonist activity up to dose of 240-300 umol/kg.; type: functional, organism-based
[14] = tested on: Mus musculus; test: Compound was tested for narcotic antagonist potency using tail flick test in mouse after sc administration of compound; No significant antagonist activity up to dose of 240-300 umol/kg.; type: functional, organism-based
[15] = tested on: Mus musculus; test: Analgesic antagonistic activity in mice using morphine(56.07 umol/kg) induced Straub-tail test after sc administration; No antagonist activity up to 846 umol/ kg; type: functional, organism-based; outline: as §1
[16] = tested on: Mus musculus; test: Compound was tested for narcotic antagonist potency using tail flick test in mouse following subcutaneous administration; type: functional; settings: sc
[17] = Mus musculus, sc, read-out: ED50

T2 sequence (P33535 whole entry): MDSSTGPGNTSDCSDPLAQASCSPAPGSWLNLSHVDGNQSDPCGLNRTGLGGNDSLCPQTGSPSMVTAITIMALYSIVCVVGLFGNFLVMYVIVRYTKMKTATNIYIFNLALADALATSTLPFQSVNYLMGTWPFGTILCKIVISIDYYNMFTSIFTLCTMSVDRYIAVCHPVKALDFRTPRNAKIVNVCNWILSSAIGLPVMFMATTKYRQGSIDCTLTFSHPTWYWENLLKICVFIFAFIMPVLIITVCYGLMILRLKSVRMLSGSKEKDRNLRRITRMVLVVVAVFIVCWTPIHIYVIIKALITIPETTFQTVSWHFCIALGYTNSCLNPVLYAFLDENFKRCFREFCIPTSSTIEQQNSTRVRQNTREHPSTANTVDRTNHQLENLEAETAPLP
Chain of Kappa-type opioid receptor (P34975 whole entry): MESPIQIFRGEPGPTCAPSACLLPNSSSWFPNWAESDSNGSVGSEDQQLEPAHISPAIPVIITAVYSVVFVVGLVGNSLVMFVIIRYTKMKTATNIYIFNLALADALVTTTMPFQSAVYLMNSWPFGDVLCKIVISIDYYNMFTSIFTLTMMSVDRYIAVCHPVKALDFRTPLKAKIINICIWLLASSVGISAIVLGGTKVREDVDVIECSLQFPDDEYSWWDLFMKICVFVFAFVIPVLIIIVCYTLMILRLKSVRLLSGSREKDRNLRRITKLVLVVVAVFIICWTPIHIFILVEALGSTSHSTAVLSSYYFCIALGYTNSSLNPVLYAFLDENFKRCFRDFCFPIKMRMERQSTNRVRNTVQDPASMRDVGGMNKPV
T1 sequence (P33533 whole entry): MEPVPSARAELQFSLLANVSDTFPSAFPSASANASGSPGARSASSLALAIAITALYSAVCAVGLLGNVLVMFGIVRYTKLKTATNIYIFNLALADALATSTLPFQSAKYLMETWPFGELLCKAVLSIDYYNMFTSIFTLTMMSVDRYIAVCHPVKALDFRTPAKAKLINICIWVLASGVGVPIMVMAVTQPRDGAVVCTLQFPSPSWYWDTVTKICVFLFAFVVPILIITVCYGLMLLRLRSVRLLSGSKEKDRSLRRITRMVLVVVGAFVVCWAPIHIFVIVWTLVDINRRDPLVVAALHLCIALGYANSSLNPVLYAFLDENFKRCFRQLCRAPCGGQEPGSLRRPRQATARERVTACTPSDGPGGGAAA

CCC1C2C(=O)c3ccc(O)cc3C1(C)CCN2CC1CC1 (stereo unspecified)
Kd [1]: 14 nM

CN1CC[C@]23c4c5ccc(O)c4O[C@H]2[C@@H](O)C=C[C@H]3[C@H]1C5
ED50 [2, 17]: 0.81 µmol/kg

CC1(c2cccc(O)c2)CCCN(CCc2ccccc2)C1 (racemic)
AD50 [3]: 33.94 µM/kg
ED50 [4]: 14.1 µmol/kg

C=CCN1CCCC(C)(c2cccc(O)c2)C1 (racemic)
AD50 [3]: 38.83 µM/kg
ED50 [4]: 418 µmol/kg

Br.CN1CCCC(C)(c2cccc(O)c2)C1 (racemic)
AD50 [3]: 18.17 µM/kg
ED50 [4]: 26.9 µmol/kg

CC1(c2cccc(O)c2)CCCN(CC2CC2)C1 (racemic)
AD50 [3]: 7.5 µM/kg
ED50 [4]: 83.5 µmol/kg

C=CCN1CCCC(C)(c2cccc(O)c2)C1 (single isomer, unassigned; (+))
ED50 [5]: 112 µmol/kg
ED50 [6]: 160.94 µM/kg
Kd [7]: 370 nM
Kd [8]: 137 nM
Kd [9]: 4000 nM
Kd [10]: 100 nM
Kd [11]: 3700 nM

CC1(c2cccc(O)c2)CCCN(CC2CC2)C1 (single isomer, unassigned; (+))
ED50 [5]: 139 µmol/kg

CC1(c2cccc(O)c2)CCCN(CCc2ccccc2)C1 (single isomer, unassigned; (-)) [listing 1 of 2 here]
ED50 [6]: 18.38 µM/kg
Kd [7]: 130 nM
Kd [8]: 625 nM
Kd [9]: 2170 nM
Kd [11]: 1390 nM
Kd [12]: 13 nM

C=CCN1CCCC(C)(c2cccc(O)c2)C1 (single isomer, unassigned; (-)) [listing 1 of 2 here]
ED50 [6]: 14.34 µM/kg
Kd [7]: 110 nM
Kd [8]: 370 nM
Kd [9]: 4000 nM
Kd [11]: 1720 nM
Kd [12]: 24 nM

CC1(c2cccc(O)c2)CCCN(CC2CC2)C1 (single isomer, unassigned; (-)) [listing 1 of 2 here]
ED50 [6, 17]: 12.2 µmol/kg

C=CCN1CCCC(C)(c2cccc(O)c2)C1 (single isomer, unassigned; (-)) [listing 2 of 2 here]
ED50 [13]: inactive

CC1(c2cccc(O)c2)CCCN(CC2CC2)C1 (single isomer, unassigned; (-)) [listing 2 of 2 here]
ED50 [13]: inactive

CC1(c2cccc(O)c2)CCCN(CCc2ccccc2)C1 (single isomer, unassigned; (-)) [listing 2 of 2 here]
ED50 [13]: inactive

CN1CCCC(C)(c2cccc(O)c2)C1 (stereo in doubt; (+)-7a)
ED50 [5]: 101 µmol/kg
ED50 [6]: 41.36 µM/kg
Kd [7]: 1000 nM
Kd [8]: 714 nM
Kd [9]: 15900 nM
Kd [11]: 19200 nM
Kd [12]: 132 nM

CC1(c2cccc(O)c2)CCCN(CCc2ccccc2)C1 (stereo in doubt; (+)-7d)
ED50 [5]: 13.1 µmol/kg
ED50 [6, 17]: 11.5 µmol/kg
Kd [7]: 6.2 nM
Kd [8]: 179 nM
Kd [9]: 588 nM
Kd [11]: 26300 nM
Kd [12]: 5 nM

CN1CCCC(C)(c2cccc(O)c2)C1 (stereo in doubt; (-)-7a) [listing 1 of 2 here]
ED50 [6, 17]: 25.7 µmol/kg
Kd [7]: 1170 nM
Kd [8]: 625 nM
Kd [9]: 30000 nM
Kd [10]: 114 nM
Kd [11]: 8330 nM

CN1CCCC(C)(c2cccc(O)c2)C1 (stereo in doubt; (-)-7a) [listing 2 of 2 here]
ED50 [14]: inactive

CCOC(=O)C1(c2ccccc2)CCN(C)CC1 [MEPERIDINE HYDROCHLORIDE]
AD50 [15]: inactive
ED50 [4]: 20.2 µmol/kg

C=CCN1CC[C@]23c4c5ccc(O)c4O[C@H]2[C@@H](O)C=C[C@H]3[C@H]1C5.Cl [NALORPHINE HYDROCHLORIDE]
AD50 [3]: 0.71 µM/kg
ED50 [2, 17]: 1.4 µmol/kg

C=CCN1CC[C@]23c4c5ccc(O)c4O[C@H]2[C@@H](O)C=C[C@H]3[C@H]1C5 [NALORPHINE]
ED50 [16]: 2.04 µmol/kg
ED50 [2]: 1.4 µM/kg
